High-throughput results deposited in PubChem BioAssay by Sanford-Burnham Center for Chemical Genomics.
LMPTP inh: LMPTP phosphatase inhibitors, primary screen, biochemical, fluorescence intensity, uHTS | Low molecular weight phosphotyrosine protein phosphatase (Homo sapiens), P24666 | recombinant LMPTP-A, OMFP fluorogenic substrate | inhibition, % at 20 µM | 360,000 compounds, 0.22% hits | AID 651560, 2012;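 active = compounds that cut the enzyme signal by at least half of the control window in the single-dose screen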;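 note: plate controls were DMSO wells with enzyme plus substrate for no effect and substrate without enzyme for full effect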
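Assay system: LMPTP-A enzyme. Input: 0.625 nM LMPTP-A final. Probe or stimulus: 400 µM OMFP. Compound dosing: single 20 µM dose. Schedule: 50 min dark incubation at room temperature. Detection: fluorescence intensity of OMFP turnover product. Read-out: percent inhibition versus substrate-only and uninhibited controls. Benchmarks: no-enzyme low control, uninhibited high control.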
Scp-1 inhibitor: Scp-1 phosphatase inhibitors, primary screen, biochemical, colorimetric, uHTS; Carboxy-terminal domain RNA polymerase II polypeptide A small phosphatase 1 (Homo …; Recombinant Scp1, phosphopeptide, malachite green phosphate absorbance; inhibition, % at 20 µM; 340,000 compounds, 0.88% hits; AID 493091, 2011;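 active = inhibition above about 50% at 20 µM, limit read from the data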;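 note: plate controls were DMSO wells with enzyme for no effect and wells lacking enzyme for full effect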
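Test system: SCP-1 phosphatase catalytic domain, residues 76-261; measured by: colorimetric phosphate reagent with accelerator and stabiliser, absorbance at 630 nm; timing: enzyme reaction 45 min at room temperature, colour 5 min, stabilisation 30 min; also added: Phosphorylated 17-residue peptide substrate; compound dosing: one concentration, 20 µM, with 1.0% DMSO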
Rpn11 block: Rpn11 (PSMD14) deubiquitinase inhibitors, primary screen, biochemical, fluorescence polarization, uHTS | human 26S proteasome, Ub4-pepOG fluorescence polarization; 20S core pre-blocked with epoxomicin | inhibition, % at 20 µM | 26S proteasome non-ATPase regulatory subunit 14 (Homo sapiens), O00487 | 360,000 compounds, 0.59% hits | AID 588493, 2011;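 active = inhibition at 20 µM, scaled to each plate's controls, above about 33%, limit read from the data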
STEP inh: STEP phosphatase inhibitors, primary screen, biochemical, fluorescence intensity, uHTS; inhibition, % at 20 µM; recombinant STEP, OMFP fluorogenic substrate; 360,000 compounds, 0.25% hits; AID 588621, 2011;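 active = inhibition at 20 µM, scaled per plate between control wells, above about 37%, limit read from the data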;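 note: 0% = DMSO with enzyme and substrate and 100% = substrate only without enzyme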
Target sequence (P54829 whole entry, looked up): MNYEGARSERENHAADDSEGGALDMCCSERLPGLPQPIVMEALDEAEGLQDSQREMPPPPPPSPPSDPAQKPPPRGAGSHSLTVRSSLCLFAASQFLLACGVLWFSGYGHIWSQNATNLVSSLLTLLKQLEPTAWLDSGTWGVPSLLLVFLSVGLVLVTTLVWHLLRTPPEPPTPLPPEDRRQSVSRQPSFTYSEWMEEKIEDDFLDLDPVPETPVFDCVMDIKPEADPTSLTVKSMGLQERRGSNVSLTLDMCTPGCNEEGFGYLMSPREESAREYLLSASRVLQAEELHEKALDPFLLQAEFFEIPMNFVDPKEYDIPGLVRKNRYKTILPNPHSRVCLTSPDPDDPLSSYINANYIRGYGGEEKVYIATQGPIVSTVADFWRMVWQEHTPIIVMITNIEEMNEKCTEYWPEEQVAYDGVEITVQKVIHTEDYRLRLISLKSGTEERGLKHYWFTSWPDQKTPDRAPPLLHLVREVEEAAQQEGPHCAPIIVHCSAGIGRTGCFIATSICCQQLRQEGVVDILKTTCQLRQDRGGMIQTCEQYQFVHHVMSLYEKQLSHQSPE
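Measure: Control-normalized % inhibition with plate pattern correction | Test system: STEP phosphatase, cell-free reaction | Medium: pH 6.0 Bis-Tris with DTT and Tween 20 | Technique: Fluorescence, 480/540 nm | Times: Reaction 20 min, ambient temperature | Doses: Single compound dose of 20 µM, 1% DMSO final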
DNMT1 block: human DNMT1 methyltransferase inhibitors, primary screen, biochemical, molecular beacon, fluorescence, HinP1I cleavage, uHTS; DNA (cytosine-5)-methyltransferase 1 (Homo sapiens), P26358; 360,000 compounds, 0.83% hits; inhibition (reported as % activation of signal), % at 10 µM; in the data active = inhibition above about 50%
Scp1 confirm: Scp-1 phosphatase inhibitors, retest, confirmation, biochemical, colorimetric, single concentration; shares compounds with Scp-1 inhibitor; recombinant SCP-1 catalytic domain, phosphate release, malachite green absorbance; inhibition, % at 20 µM; 2,500 compounds, 61% hits; AID 540281, 2011;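 note: plate controls were DMSO with enzyme for no effect and buffer wells lacking enzyme for full effect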
Scp-1 MG ctr: colorimetric readout interference by compounds, confirmation, artefact control for Scp-1 inhibitor project, biochemical, single concentration; 2,500 tested, under 10 active; apparent inhibition (interference), % at 20 µM; shares compounds with Scp-1 inhibitor; Colorimetric interference counterscreen, malachite green absorbance 630 nm;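 note: compounds added after enzyme reaction finished so only phosphate colour detection is probed; plate controls were DMSO wells with completed Scp-1 reaction for no effect and substrate wells lacking enzyme for full effect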
Scp-1 Tm shift: Scp-1 binding by thermal shift, confirmation, orthogonal assay for Scp-1 inhibitor project, biophysical, differential scanning fluorimetry; Recombinant SCP1, Sypro Orange thermal shift Tm; thermal shift relative to vanadate control, % at 40 µM; AID 540329, 2011; shares compounds with Scp-1 inhibitor; 1,500 compounds, 25% hits;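 active = substances whose mean melting-temperature shift, as a percentage of the reference inhibitor's shift, reaches about 5.3%, limit read from the data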;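 note: 0% = Tm of DMSO wells and 100% = Tm with sodium orthovanadate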
DNMT1 interf DR: spectral interference with molecular beacon fluorescence, dose response, artefact control for DNMT1 inhibitor project, biochemical, fluorescent molecular beacon. shares compounds with DNMT1 block. spectral interference counter-screen. IC50, µM. 200 tested, under 10 active. AID 602382, 2012; call rule not given here
DNMT1 confirm: DNMT1 methyltransferase inhibitor retest, confirmation, biochemical, molecular beacon, fluorescence, single concentration; DNMT1 molecular beacon HinP1I cleavage; AID 602385, 2012; 2,300 compounds, 8% hits; shares compounds with DNMT1 block; inhibition, % at 10 µM;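 active = average inhibition of at least 30% in the single-concentration confirmation test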
DNMT1 interf: shows spectral interference in the DNMT1 beacon assay; activation (fluorescence interference), % at 10 µM; 2,300 compounds, 1% hits; DNMT1 molecular beacon spectral interference counterscreen, fluorescence 485/520; shares compounds with DNMT1 block;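 active = activation of at least 30% at 10 µM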;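 note: DNMT1 catalytic domain with a HinP1I cleavage step and a FAM/dabcyl DNA beacon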
* marks the source's active call; other numbers are inactive results. This is a sample that favours compounds with a hit; in the whole collection about 2% have one here.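 Rule for the calls, unless noted: active = inhibition of at least 30% at 20 µM; inactive = the rest.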

Results for CCCSc1nc(C)c(-c2csc(C(C#N)=C3CCCC3)n2)cc1C#N ?
LMPTP inh: 16; Scp-1 inhibitor: 57*; Rpn11 block: 30; STEP inh: 6; DNMT1 block: 92*; Scp1 confirm: 60*; Scp-1 MG ctr: -12; Scp-1 Tm shift: 5; DNMT1 confirm: -1; DNMT1 interf: -2

Results for COc1cc(NC(=O)COC(=O)c2ccc(S(=O)(=O)N3CC(C)CC(C)C3)cc2)c(C)cc1[N+](=O)[O-] (stereo unspecified) ?
LMPTP inh: 1; Scp-1 inhibitor: 67*; Rpn11 block: 25; STEP inh: 2; DNMT1 block: 56*; Scp1 confirm: 35*; Scp-1 MG ctr: -10; Scp-1 Tm shift: 1; DNMT1 confirm: 0; DNMT1 interf: -1

What do the screens show for `COc1ccc(N2CC(O)=C(c3nc(-c4ccccc4)cs3)C2=N)cc1`?
LMPTP inh: 3; Scp-1 inhibitor: -1; Rpn11 block: 2; STEP inh: 1; DNMT1 block: 5

Results for COc1ccc(OC)c(NC(=O)COC(=O)c2cc3c(s2)CCC3)c1 ?
LMPTP inh: 32; Scp-1 inhibitor: 79*; Rpn11 block: -10; STEP inh: 16; DNMT1 block: 89*; Scp1 confirm: 53*; Scp-1 MG ctr: -27; Scp-1 Tm shift: 4; DNMT1 confirm: 19; DNMT1 interf: 2

How did CCC(=O)Nc1ccc(C(=O)NNC(=O)c2cccc(C)c2)cc1 do in these assays?
LMPTP inh: 0; Scp-1 inhibitor: -7; Rpn11 block: 2; STEP inh: 1; DNMT1 block: 2

How did N#Cc1ccccc1CN1C(=O)S/C(=C/c2cccn2-c2ccc(C(=O)O)cc2)C1=O do in these assays?
LMPTP inh: 14; Scp-1 inhibitor: 92*; Rpn11 block: -13; STEP inh: 12; DNMT1 block: 106*; Scp1 confirm: 63*; Scp-1 MG ctr: -21; Scp-1 Tm shift: -3; DNMT1 confirm: 4; DNMT1 interf: 1

How did O=C(COC(=O)c1cncc(Br)c1)NCc1ccco1 do in these assays?
LMPTP inh: 9; Scp-1 inhibitor: 88*; Rpn11 block: -24; STEP inh: 14; DNMT1 block: 102*; Scp1 confirm: 54*; Scp-1 MG ctr: -20; Scp-1 Tm shift: -10; DNMT1 confirm: 5; DNMT1 interf: 3
